Test results: ChEMBL document CHEMBL1149130, “Synthesis and biological evaluation of novel chloroethylaminoanthraquinones with potent cytotoxic activity against cisplatin-resistant tumor cells” (J Med Chem, 2004)

How the values were obtained:
[1] = tested on: A2780; assay: Growth inhibition against A2780 cisplatin resistant wild-type ovarian cell lines; format: functional, cell-based; conditions: Homo sapiens
Outline: (§1)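 Cells in exponential growth (5 × 10⁴ cells/mL) were exposed to compound freshly dissolved in DMSO for 24 h at 37 °C. Drug medium was then replaced with fresh medium, followed by 3 days of growth. Viability was read by sulforhodamine B staining. IC50 is the concentration giving a 50% reduction in SRB colour formation.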

[2] = tested on: A2780; assay: Growth inhibition against A2780 wild-type ovarian cell lines; format: functional, cell-based; conditions: Homo sapiens; outline: as §1
[3] = tested on: CH1; assay: Growth inhibition against CH-1 wild-type ovarian cell lines; format: functional, cell-based; conditions: Homo sapiens; outline: as §1
[4] = tested on: SK-OV-3; assay: Growth inhibition against SKOV3 wild-type ovarian cell lines; format: functional, cell-based; conditions: Homo sapiens; outline: as §1
[5] = species on record: Homo sapiens; assay: Resistance factor (IC50 in the resistant cell line/IC50 in the parent cell line); format: functional
[6] = tested on: CH1; assay: Growth inhibition against CH-1 cisplatin resistant wild-type ovarian cell lines; format: functional, cell-based, Homo sapiens; outline: as §1
[7] = tested on: CH1; assay: Compound was evaluated for growth inhibition against CH1cisR wild-type ovarian cell lines; format: functional, cell-based; conditions: Homo sapiens
Outline: (§2)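 Cells kept as in earlier work; exponentially growing cultures (5 × 10⁴ cells/mL) given compound freshly dissolved in DMSO, 24 h at 37 °C. Drug medium then replaced with fresh medium, followed by 3 day growth. Viability by sulforhodamine B staining; IC50 taken as concentration giving 50% reduction in SRB colour formation.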

[8] = tested on: SK-OV-3; assay: Compound was evaluated for growth inhibition against SKOV3 wild-type ovarian cell lines; format: functional, cell-based; conditions: Homo sapiens; outline: as §2

Compound | IC50 [1] [µM] | IC50 [2] [µM] | IC50 [3] [µM] | IC50 [4] [µM] | RF [5] | IC50 ([6]; Homo sapiens, CH1) [µM] | RF ([5]; Homo sapiens) | IC50 [7] [µM] | IC50 [8] [µM] | IC50 ([6]; ch1) [µM]
O=C1c2ccccc2C(=O)c2c(NCCCN(CCCl)CCCl)ccc(NCCCN(CCCl)CCCl)c21 | 0.052 | 0.031 | 0.03 | 0.19 | 3.7 | 0.11 | – | – | – | –
CN(CCO)CCNc1cccc2c1C(=O)c1ccccc1C2=O | 4.2 | 3.4 | 2.9 | 13 | 1 | 2.8 | 1.2 | – | – | –
CN(CCCl)CCNc1ccc(NCCN(C)CCCl)c2c1C(=O)c1c(O)ccc(O)c1C2=O | 0.024 | 0.009 | 0.007 | 0.1 | 1.9 | 0.014 | 2.7 | – | – | –
O=C1c2c(O)ccc(O)c2C(=O)c2c(NCCN(CCCl)CCCl)ccc(NCCN(CCCl)CCCl)c21 | 0.17 | 0.12 | 0.054 | 1.45 | 2 | 0.11 | 1.4 | – | – | –
O=C1c2ccccc2C(=O)c2c(NCCN(CCO)CCO)ccc(NCCN(CCO)CCO)c21 | 3.5 | 3.3 | 3.9 | – | 0.8 | – | 1.1 | 3.3 | 18 | –
O=C1c2ccccc2C(=O)c2c(NCCCN(CCCl)CCCl)cccc21 | 0.64 | 0.41 | 0.185 | 1.9 | 2.9 | 0.55 | 1.6 | – | – | –
CN(CCCl)CCNc1cccc2c1C(=O)c1ccccc1C2=O | 8 | 4.6 | 2.5 | 13.5 | 1.2 | 3.1 | 1.7 | – | – | –
CN(CCO)CCCNc1cccc2c1C(=O)c1ccccc1C2=O | 3.3 | 3.1 | 2.6 | 11.5 | 1 | 2.6 | 1.1 | – | – | –
CN(CCO)CCNc1ccc(NCCN(C)CCO)c2c1C(=O)c1ccccc1C2=O | 0.58 | 0.72 | 0.68 | 3.3 | 1.2 | 0.8 | 0.8 | – | – | –
O=C1c2c(O)ccc(O)c2C(=O)c2c(NCCCN(CCO)CCO)ccc(NCCCN(CCO)CCO)c21 | 0.74 | 0.68 | 0.58 | 2.45 | 1.3 | 0.78 | 1.1 | – | – | –
CN(CCCl)CCNc1ccc(NCCN(C)CCCl)c2c1C(=O)c1ccccc1C2=O | 0.355 | 0.135 | 0.11 | 0.77 | 1.3 | 0.145 | 2.6 | – | – | –
CN(C)CCNc1ccc(NCCN(CCO)CCO)c2c1C(=O)c1c(O)ccc(O)c1C2=O | 0.013 | 0.013 | 0.03 | 0.26 | 1.6 | 0.046 | 1 | – | – | –
CN(CCO)CCNc1ccc(NCCN(C)CCO)c2c1C(=O)c1c(O)ccc(O)c1C2=O | 0.004 | 0.004 | 0.008 | 11 | 2.6 | 0.022 | – | – | – | –
O=C1c2ccccc2C(=O)c2c(NCCCN(CCO)CCO)ccc(NCCCN(CCO)CCO)c21 | 3.4 | 3.5 | 2.2 | – | 1.1 | – | 1 | 2.4 | 6.7 | –
CN(CCCl)CCCNc1cccc2c1C(=O)c1ccccc1C2=O | 2.7 | 2.7 | 1.44 | 10.8 | 0.9 | 1.3 | 1 | – | – | –
O=C1c2ccccc2C(=O)c2c(NCCN(CCCl)CCCl)ccc(NCCN(CCCl)CCCl)c21 | 0.096 | 0.051 | 0.078 | 0.86 | 1.2 | 0.092 | 1.9 | – | – | –
CN(C)CCNc1ccc(NCCN(CCCl)CCCl)c2c1C(=O)c1c(O)ccc(O)c1C2=O | 0.019 | 0.016 | 0.018 | 0.155 | 1 | 0.019 | 1.2 | – | – | –
CN(C)CCNc1ccc(NCCN(C)CCO)c2c1C(=O)c1c(O)ccc(O)c1C2=O | 0.005 | 0.005 | 0.024 | 0.3 | 1.9 | 0.045 | 1 | – | – | –
O=C1c2c(O)ccc(O)c2C(=O)c2c(NCCN(CCO)CCO)ccc(NCCN(CCO)CCO)c21 | 0.115 | 0.082 | 0.3 | 1.5 | 1.2 | 0.37 | 1.4 | – | – | –
O=C1c2c(O)ccc(O)c2C(=O)c2c(NCCCN(CCCl)CCCl)ccc(NCCCN(CCCl)CCCl)c21 | 0.038 | 0.028 | 0.025 | 0.185 | – | 0.035 | 1.4 | – | – | –
O=C(O)CCCc1ccc(N(CCCl)CCCl)cc1 [CHLORAMBUCIL] | 52.5 | – | 3.3 | 35 | 2.4 | 7.9 | – | – | – | –
CISPLATIN | – | – | – | – | – | – | – | – | – | 0.65
